Results as given in ChEMBL document CHEMBL1127483, “Synthesis and structure activity relationships of cis- and trans-2,3,4,4a,9,9a-hexahydro-1H-indeno[2,1-c]pyridines for 5-HT receptor subtypes” (J Med Chem, 1994).

How the values were obtained:
[1] = biological target: Serotonin 2 (5-HT2) receptor (Rattus norvegicus, UniProt P30994+P08909+P14842); experiment: Displacement of [3H]ketanserin from 5-hydroxytryptamine 2 receptor; format: protein assay
[2] = biological target: 5-hydroxytryptamine receptor 1B (Rattus norvegicus, UniProt P28564); experiment: Inhibition of [3H]5-HT binding to 5-hydroxytryptamine 1B receptor
Sequence of 5-hydroxytryptamine receptor 1B (P28564 whole entry): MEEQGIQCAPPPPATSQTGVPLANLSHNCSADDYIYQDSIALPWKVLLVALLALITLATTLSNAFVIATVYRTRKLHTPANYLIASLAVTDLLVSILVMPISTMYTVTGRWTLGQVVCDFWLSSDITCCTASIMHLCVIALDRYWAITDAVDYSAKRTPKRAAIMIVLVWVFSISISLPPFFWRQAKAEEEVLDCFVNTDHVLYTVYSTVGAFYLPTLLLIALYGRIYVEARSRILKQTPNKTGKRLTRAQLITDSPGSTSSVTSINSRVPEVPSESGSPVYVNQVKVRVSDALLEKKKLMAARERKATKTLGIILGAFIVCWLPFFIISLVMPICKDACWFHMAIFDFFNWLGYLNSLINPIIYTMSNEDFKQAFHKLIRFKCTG
Procedure, shortened: (§1)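 [3H]5-HT binding to 5-HT1 sites. The 5-HT1A component was distinguished by masking 5-HT1A sites with 1 µM S-spiroxatrine. Values are geometric means.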

[3] = biological target: T1, 5-hydroxytryptamine receptor 1A (Rattus norvegicus, UniProt P19327); experiment: Binding affinity for 5-hydroxytryptamine 1A receptor with [3H]5-HT; procedure, shortened: as §1
T1 sequence (P19327 whole entry): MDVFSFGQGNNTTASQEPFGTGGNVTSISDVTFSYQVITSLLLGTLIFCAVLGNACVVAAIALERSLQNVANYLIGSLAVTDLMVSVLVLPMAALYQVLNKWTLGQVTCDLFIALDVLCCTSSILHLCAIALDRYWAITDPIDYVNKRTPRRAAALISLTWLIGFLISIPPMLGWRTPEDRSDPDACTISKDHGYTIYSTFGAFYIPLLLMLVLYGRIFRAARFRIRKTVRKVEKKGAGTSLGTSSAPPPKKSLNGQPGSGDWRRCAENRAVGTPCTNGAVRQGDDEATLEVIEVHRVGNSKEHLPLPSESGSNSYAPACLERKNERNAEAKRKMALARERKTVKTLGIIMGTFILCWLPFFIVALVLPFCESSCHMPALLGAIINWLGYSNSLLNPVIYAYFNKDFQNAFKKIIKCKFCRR

Row | SMILES | Ki [1] [nM] | Ki [2] [nM] | Ki [3] [nM]
1 | COc1cccc2c1C1CCN(CCNC(=O)c3ccc(F)cc3)CC1C2 (stereo not given) | 28.9 | 888 | 0.588
2 | COc1cccc2c1C1CCN(CCCCN3C(=O)c4ccccc4S3(=O)=O)CC1C2 (stereo not given) | 33.4 | 325 | 1.98
3 | CCCN1CC[C@H]2c3c(cccc3OC)C[C@@H]2C1 | 688 | 5010 | 76.2
4 | COc1cccc2c1[C@@H]1CCN(CCCCN3C(=O)CC4(CCCC4)CC3=O)C[C@@H]1C2 | 35.9 | 13600 | 54.5
5 | COc1cccc2c1[C@@H]1CCN(CCCN3C(=O)CC4(CCCC4)CC3=O)C[C@@H]1C2 | 17.4 | 96400 | 692
6 | COc1cccc2c1[C@@H]1CCN(CCCN3C(=O)CC4(CCCC4)CC3=O)C[C@H]1C2 | 15.9 | 7360 | 51.2
7 | CCCN1CC[C@H]2c3c(cccc3OC)C[C@H]2C1 | 965 | 48500 | –
8 | COc1cccc2c1[C@@H]1CCN(CCCCN3C(=O)CC4(CCCC4)CC3=O)C[C@H]1C2 | 9.3 | 800 | 1.65
9 | COc1cccc2c1C1CCN(CCCN3C(=O)c4ccccc4S3(=O)=O)CC1C2 (stereo not given) | 3 | 845 | 0.891
10 | COc1cccc2c1C1CCN(CCCCN3C(=O)C4C5C=CC(C6C=CC65)C4C3=O)CC1C2.Cl (trans isomer) | 2.58 | 1310 | 3.6
11 | CCCN(CCC)C1CCc2cccc(O)c2C1 (stereo not given) [8-OH-DPAT] | > 10000 | – | –
